Values after ≈ are worked out from the molar mass of the structure shown.
Key:
Clostridium cadaveris = experiment: In vitro antibacterial activity against the anaerobic Clostridium cadaveris (Strain UC no.6510); format: functional
In short: (§1)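 Agar dilution with serial twofold drug dilutions in Schaedler broth mixed into molten Wilkens-Chalgren agar. Plates prereduced 3 h under 85% N2/10% H2/5% CO2. Strains grown 48 h on Schaedler agar, suspended to 0.5 McFarland, and 0.001 mL spotted by replicator. All steps done anaerobically. Incubation 48 h at 37 °C. MIC is the least drug inhibiting growth; a faint film or fewer than three colonies scored negative.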

Clostridium tetani = experiment: In vitro antibacterial activity against the anaerobic Clostridium tetani(Strain UC no.6521); format: functional
In short: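 Agar dilution under anaerobic conditions. Serial twofold drug dilutions in Schaedler broth were mixed with molten Wilkins-Chalgren agar. Plates were prereduced 3 h (85% N2, 10% H2, 5% CO2). Strains were grown 48 h on Schaedler agar, suspended to 0.5 McFarland, and 0.001 mL spotted by replicator. Incubation was anaerobic, 37 °C, 48 h.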

Escherichia coli = experiment: In vitro antibacterial activity against the aerobic Escherichia coli (Strain UC no.45); format: functional
In short: (§2)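 Broth microdilution in brain/heart infusion broth with twofold drug dilutions. Inoculum was a standardized suspension giving 10⁵ viable cells/mL final. Plates were incubated 20 h at 37 °C. MIC (mcg/mL) = lowest concentration with no visible growth.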

Klebsiella pneumoniae = experiment: In vitro antibacterial activity against the aerobic Klebsiella pneumoniae (Strain UC no.58); format: functional; in short: as §2
Mus musculus [1] = experiment: Bioactivity in abscess, in Bacteroides fragilis infected mice following subcutaneous dose of 200 mg/kg after 360 mins of bleeding; format: functional
In short: (§3)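 On day 7 post-infection, groups of five mice were given a single 200 mg/kg subcutaneous dose and killed at set times. Blood was taken by cardiac puncture and abscesses were excised. Activity was measured by standard microbiological assay.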

Mus musculus [2] = experiment: Bioactivity in abscess, in Bacteroides fragilis infected mice following subcutaneous dose of 200 mg/kg after 45 mins of bleeding; format: functional; in short: as §3
Mus musculus [3] = experiment: Bioactivity in abscess, in Bacteroides fragilis infected mice following subcutaneous dose of 200 mg/kg after 60 mins of bleeding; format: functional; in short: as §3
Mus musculus [4] = experiment: Bioactivity in abscess, in Bacteroides fragilis infected mice following subcutaneous dose of 200 mg/kg after 90 mins of bleeding; format: functional; in short: as §3
Mus musculus [5] = experiment: Bioactivity in blood, in Bacteroides fragilis infected mice following subcutaneous dose of 200 mg/kg after 45 mins of bleeding; format: functional; in short: as §3
Mus musculus [6] = experiment: Bioactivity in blood, in Bacteroides fragilis infected mice following subcutaneous dose of 200 mg/kg after 60 mins of bleeding; format: functional; in short: as §3
Mus musculus [7] = experiment: Bioactivity in blood, in Bacteroides fragilis infected mice following subcutaneous dose of 200 mg/kg after 90 mins of bleeding; format: functional; in short: as §3
Mus musculus [8] = experiment: Bioactivity in blood, in Bacteroides fragilis infected mice following subcutaneous dose of 200 mg/kg after 120 mins of bleeding; format: functional; in short: as §3
Mus musculus [9] = experiment: Bioactivity in blood, in Bacteroides fragilis infected mice following subcutaneous dose of 200 mg/kg after 15 mins of bleeding; format: functional; in short: as §3
Mus musculus [10] = experiment: Bioactivity in blood, in Bacteroides fragilis infected mice following subcutaneous dose of 200 mg/kg after 150 mins of bleeding; format: functional; in short: as §3
Mus musculus [11] = experiment: Bioactivity in blood, in Bacteroides fragilis infected mice following subcutaneous dose of 200 mg/kg after 30 mins of bleeding; format: functional; in short: as §3
Mus musculus [12] = experiment: Bioactivity in blood, in Bacteroides fragilis infected mice following subcutaneous dose of 200 mg/kg after 360 mins of bleeding; format: functional; in short: as §3
Mus musculus [13] = experiment: Bioactivity in abscess, in Bacteroides fragilis infected mice following subcutaneous dose of 200 mg/kg after 120 mins of bleeding; format: functional; in short: as §3
Mus musculus [14] = experiment: Bioactivity in abscess, in Bacteroides fragilis infected mice following subcutaneous dose of 200 mg/kg after 15 mins of bleeding; format: functional; in short: as §3
Mus musculus [15] = experiment: Bioactivity in abscess, in Bacteroides fragilis infected mice following subcutaneous dose of 200 mg/kg after 150 mins of bleeding; format: functional; in short: as §3
Mus musculus [16] = experiment: Bioactivity in abscess, in Bacteroides fragilis infected mice following subcutaneous dose of 200 mg/kg after 30 mins of bleeding; format: functional; in short: as §3
[17] = tested on: Peptoniphilus asaccharolyticus; experiment: In vitro antibacterial activity against the anaerobic Peptoccus aerogenes (Strain UC no.6319); format: functional; in short: as §1
Pseudomonas aeruginosa = experiment: In vitro antibacterial activity against the aerobic Pseudomonas aeruginosa (Strain UC no.95); format: functional; in short: as §2
Proteus vulgaris = experiment: In vitro antibacterial activity against the aerobic Proteus vulgaris (Strain UC no.93); format: functional; in short: as §2
Cutibacterium acnes = experiment: In vitro antibacterial activity against the anaerobic Propionibacterium acnes(Strain UC no.6575); format: functional; in short: as §1
[18] = In vitro antibacterial activity against the aerobic Salmonella schottmuelleri (Strain UC no.126); format: functional; in short: as §2
[19] = In vitro antibacterial activity against the aerobic […] (Strain UC no.153); format: functional; in short: as §2
[20] = In vitro antibacterial activity against the aerobic […] (Strain UC no.871); format: functional; in short: as §2
[21] = In vitro antibacterial activity against the aerobic […] III(Strain UC no.3213); format: functional; in short: as §2
Staphylococcus aureus [22] = experiment: In vitro antibacterial activity against the aerobic Staphylococcus aureus (Strain UC no.571); format: functional; in short: as §2
Staphylococcus aureus [23] = experiment: In vitro antibacterial activity against the aerobic Staphylococcus aureus (Strain UC no.6675); format: functional; in short: as §2
Staphylococcus aureus [24] = experiment: In vitro antibacterial activity against the aerobic Staphylococcus aureus (Strain UC no.6686); format: functional; in short: as §2
Staphylococcus aureus [25] = experiment: In vitro antibacterial activity against the aerobic Staphylococcus aureus (Strain UC no.6688); format: functional; in short: as §2
Staphylococcus aureus [26] = experiment: In vitro antibacterial activity against the aerobic Staphylococcus aureus (Strain UC no.6689); format: functional; in short: as §2
Staphylococcus aureus [27] = experiment: In vitro antibacterial activity against the aerobic Staphylococcus aureus (Strain UC no.6691); format: functional; in short: as §2
Staphylococcus aureus [28] = experiment: In vitro antibacterial activity against the aerobic Staphylococcus aureus (Strain UC no.6692); format: functional; in short: as §2
Staphylococcus aureus [29] = experiment: In vitro antibacterial activity against the aerobic Staphylococcus aureus (Strain UC no.6693); format: functional; in short: as §2
Staphylococcus aureus [30] = experiment: In vitro antibacterial activity against the aerobic Staphylococcus aureus (Strain UC no.6694); format: functional; in short: as §2
Staphylococcus aureus [31] = experiment: In vitro antibacterial activity against the aerobic Staphylococcus aureus (Strain UC no.6695); format: functional; in short: as §2
Staphylococcus aureus [32] = experiment: In vitro antibacterial activity against the aerobic Staphylococcus aureus (Strain UC no.6696); format: functional; in short: as §2
Staphylococcus aureus [33] = experiment: In vitro antibacterial activity for minimum inhibition concentration (MIC) required to inhibit growth of Staphylococcus aureus; format: functional
In short: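 Broth microdilution in brain/heart infusion broth, inoculated with a standardized suspension to a final 10^5 viable cells/mL. Incubation 20 h at 37 °C. MIC read as the lowest concentration preventing visible growth.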

Staphylococcus aureus [34] = experiment: In vitro antibacterial activity against the aerobic Staphylococcus aureus (Strain UC no.570); format: functional; in short: as §2
Staphylococcus aureus [35] = experiment: In vitro antibacterial activity against the aerobic Staphylococcus aureus (Strain UC no.746); format: functional; in short: as §2
[36] = In vitro antibacterial activity against the aerobic […] I(Strain UC no.41); format: functional; in short: as §2
Staphylococcus aureus [37] = experiment: In vitro antibacterial activity against the aerobic Staphylococcus aureus (Strain UC no.76); format: functional; in short: as §2
Streptococcus pyogenes = experiment: In vitro antibacterial activity against the aerobic Streptococcus pyogenes (Strain UC no.152)

For `CCC[C@@H]1C[C@@H](C(=O)N[C@@H]([C@H]2O[C@H](SC)[C@H](O)[C@@H](O)[C@H]2O)[C@H](C)Cl)N(C)C1` [CLINDAMYCIN], which MIC (Clostridium cadaveris) is on record?
Its MIC is under 0.03 µg/mL.

What about the MIC (Clostridium tetani) of the same molecule?
The MIC was under 0.03 µg/mL.

And the MIC (Escherichia coli)?
Its MIC is over 25 µg/mL.

What about the MIC (Klebsiella pneumoniae) of the same molecule?
Its MIC is 12.5 µg/mL (≈ 29.4 µM).

And the A (Mus musculus [1])?
The A was 3 ug (g of abscess)-1.

And the A (Mus musculus [2])?
The A was 26 ug (g of abscess)-1.

And the A (Mus musculus [3])?
Its A is 21 ug (g of abscess)-1.

And the A (Mus musculus [4])?
The A was 13 ug (g of abscess)-1.

And the B (Mus musculus [5])?
The B was 17 ug (g of abscess)-1.

What about the B (Mus musculus [6]) of the same molecule?
The B was 12 ug (g of abscess)-1.

And the B (Mus musculus [7])?
Its B is 4 ug (g of abscess)-1.

And the B (Mus musculus [8])?
The B was 3 ug (g of abscess)-1.

What about the B (Mus musculus [9]) of the same molecule?
The B was 17 ug (g of abscess)-1.

What about the B (Mus musculus [10]) of the same molecule?
Its B is 1.4 ug (g of abscess)-1.

What about the B (Mus musculus [11]) of the same molecule?
Its B is 23 ug (g of abscess)-1.

And the B (Mus musculus [12])?
The B was 0.2 ug (g of abscess)-1.

And the A (Mus musculus [13])?
Its A is 9 ug (g of abscess)-1.

What about the A (Mus musculus [14]) of the same molecule?
The A was 16 ug (g of abscess)-1.

What about the A (Mus musculus [15]) of the same molecule?
Its A is 8 ug (g of abscess)-1.

And the A (Mus musculus [16])?
The A was 22 ug (g of abscess)-1.

What about the MIC [17] of the same molecule?
Its MIC is under 0.03 µg/mL.

What about the MIC (Pseudomonas aeruginosa) of the same molecule?
Its MIC is over 25 µg/mL.

And the MIC (Proteus vulgaris)?
Its MIC is over 25 µg/mL.

And the MIC (Cutibacterium acnes)?
The MIC was under 0.03 µg/mL.

What about the MIC [18] of the same molecule?
Its MIC is over 25 µg/mL.

And the MIC [19]?
The MIC was under 0.012 µg/mL.

And the MIC [20]?
The MIC was under 0.012 µg/mL.

What about the MIC [21] of the same molecule?
Its MIC is under 0.012 µg/mL.

And the MIC (Staphylococcus aureus [22])?
The MIC was 0.2 µg/mL (≈ 0.471 µM).

And the MIC (Staphylococcus aureus [23])?
The MIC was 0.05 µg/mL (≈ 0.118 µM).

And the MIC (Staphylococcus aureus [24])?
The MIC was 0.05 µg/mL (≈ 0.118 µM).

And the MIC (Staphylococcus aureus [25])?
Its MIC is over 25 µg/mL.

And the MIC (Staphylococcus aureus [26])?
The MIC was 0.05 µg/mL (≈ 0.118 µM).

And the MIC (Staphylococcus aureus [27])?
Its MIC is 0.1 µg/mL (≈ 0.235 µM).

What about the MIC (Staphylococcus aureus [28]) of the same molecule?
The MIC was over 25 µg/mL.

What about the MIC (Staphylococcus aureus [29]) of the same molecule?
Its MIC is 0.05 µg/mL (≈ 0.118 µM).

What about the MIC (Staphylococcus aureus [30]) of the same molecule?
Its MIC is over 25 µg/mL.

What about the MIC (Staphylococcus aureus [31]) of the same molecule?
Its MIC is 0.1 µg/mL (≈ 0.235 µM).

And the MIC (Staphylococcus aureus [32])?
The MIC was 0.1 µg/mL (≈ 0.235 µM).

And the MIC (Staphylococcus aureus [33])?
Its MIC is over 25 µg/mL.

And the MIC (Staphylococcus aureus [34])?
The MIC was 0.2 µg/mL (≈ 0.471 µM).

What about the MIC (Staphylococcus aureus [35]) of the same molecule?
The MIC was 0.05 µg/mL (≈ 0.118 µM).

What about the MIC [36] of the same molecule?
Its MIC is under 0.012 µg/mL.

And the MIC (Staphylococcus aureus [37])?
Its MIC is 0.05 µg/mL (≈ 0.118 µM).

What about the MIC (Streptococcus pyogenes) of the same molecule?
The MIC was under 0.012 µg/mL.

Reference: ChEMBL document CHEMBL1122773 (1984)
